Bioassay records deposited in PubChem by The Scripps Research Institute Molecular Screening Center.
zfTRPN1 agonist: agonists of zebrafish TRPN1 channel | 220,000 tested, 0.18% active | HEK293 zebrafish TRPN1-YFP, Fluo-8 calcium fluorescence; 100% = response to 87 µM carbachol | activation, % at 3 µM;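 active = activation above its plate's cutoff, the mean activation of test wells on that plate plus 3 SD, cut at about 19% in these data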
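Material – zebrafish TRPN1-YFP in HEK293 cells · Doses – 3 µM single point · Schedule – dye 1 h 37 °C plus 30 min RT · Signal – Fluo-8 calcium fluorescence, excitation 470-495 nm, emission 515-575 nm · Read-out – % activation versus carbachol response · Control set – carbachol high, DMSO low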
GPR7 antagonist: blocks human GPR7 receptor signaling; P48145; GPR7-expressing cells, fluorescence antagonist assay; inhibition, % at 4.4 µM; 290,000 tested, 1.1% active; in the data active = inhibition above about 16%, passing the limit was not always enough;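 note: cells stimulated with the agonist NPW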
CHO parental Ca: signal in parental CHO cells, OX1R antagonist counter-screen; 330,000 tested, 0.63% active; parental CHO-K1, ATP-induced calcium, Fluo-8 fluorescence; inhibition, % at 5.6 µM;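 active = inhibition above that plate's mean sample inhibition plus 3 SD, cut at about 26% in these data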
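Measured by: calcium-sensitive Fluo-8 fluorescence / Test system: CHO parental line / Controls: ATP-challenged DMSO wells low, unchallenged DMSO wells high / Measure: % inhibition / Compound: single nominal dose of 5.6 µM per compound / Replicates: single well per compound, no replicates / Reagent: ATP as calcium-mobilizing challenge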
OX1R antag-1: human HCRTR1 antagonism; O43613; inhibition, % at 5 µM; 330,000 tested, 0.43% active; CHO/OX1R cells, Fluo-8 calcium fluorescence, orexin A;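 active = inhibition above its plate's threshold, mean inhibition of all tested compounds on the plate plus 3 SD, cut at about 37% in these data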
OX1R antag-2: antagonists of human orexin 1 receptor (OX1R); inhibition, % at 6.6 µM; 330,000 tested, 1.8% active; OX1R-expressing cells, FRET antagonist read-out; O43613; AID 485270; in the data active = inhibition mostly above about 38%, no sharp cut-off; inactive = mostly below about 40%
TRPML3 agonist: human mucolipin-3 channel agonism | activation, % at 3 µM | 220,000 tested, 0.29% active | Q8TDD5 | HEK293 TRPML3-YFP, Fluo-8 calcium fluorescence; 100% = the carbachol control signal;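 active = activation above its plate's cutoff, the mean activation of the plate's test wells plus 3 SD, cut at about 12% in these data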
Target sequence (Q8TDD5 whole entry, looked up): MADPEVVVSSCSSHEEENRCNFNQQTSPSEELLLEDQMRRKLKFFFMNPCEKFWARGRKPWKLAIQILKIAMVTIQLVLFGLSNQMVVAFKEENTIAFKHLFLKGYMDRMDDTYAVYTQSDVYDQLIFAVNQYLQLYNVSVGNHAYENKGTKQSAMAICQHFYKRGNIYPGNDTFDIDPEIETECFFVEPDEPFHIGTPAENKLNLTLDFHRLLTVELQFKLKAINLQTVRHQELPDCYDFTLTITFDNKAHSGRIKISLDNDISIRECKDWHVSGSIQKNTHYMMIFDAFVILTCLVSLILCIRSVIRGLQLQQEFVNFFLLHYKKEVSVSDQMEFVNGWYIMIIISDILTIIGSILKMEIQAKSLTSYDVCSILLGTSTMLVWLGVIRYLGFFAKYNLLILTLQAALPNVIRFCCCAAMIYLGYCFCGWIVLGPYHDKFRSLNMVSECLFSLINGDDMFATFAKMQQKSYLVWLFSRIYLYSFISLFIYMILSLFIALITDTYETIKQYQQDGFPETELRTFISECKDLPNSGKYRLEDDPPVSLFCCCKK
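Test system: HEK293 cells stably carrying human TRPML3-YFP; Doses: single dose, 3 µM final nominal compound, 0.3% DMSO final; Schedule: dye loading 1 h 37 °C then 30 min ambient, 125 s read; Technique: Fluo-8 calcium fluorescence; Benchmarks: high control carbachol 87 µM, low control DMSO.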
OX1R Ca confirm: OX1R (human) antagonism, confirmed. shares compounds with OX1R antag-1. CHO/OX1R cells, orexin A calcium Fluo-8 fluorescence. AID 492963. 1,100 tested, 38% active. inhibition, % at 5 µM; in the data active = inhibition above about 29%
CHO Ca triplic: signal in parental CHO cells, OX1R antagonist counter-screen. shares compounds with OX1R antag-1. parental CHO-K1, ATP-induced calcium, Fluo-8 fluorescence. inhibition, % at 5.6 µM. 1,100 tested, 9.3% active. AID 492965;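 active = inhibition above a per-plate limit, the mean inhibition of that plate's test compounds plus 3 SD, cut at about 25% in these data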
Hits are given with their value; n = inactive; x = no result shown. Rows were chosen to be rich in hits. Some 3.2% of all compounds tested hit in one or more screens of this group.

SMILES | zfTRPN1 agonist | GPR7 antagonist | CHO parental Ca | OX1R antag-1 | OX1R antag-2 | TRPML3 agonist | OX1R Ca confirm | CHO Ca triplic
C=CCC(COCc1ccccc1)NS(=O)(=O)c1ccccc1Br (stereo unspecified) | x | x | n | n | n | x | n | n
COc1cc(/C=C/C(=O)CC(=O)/C=C/c2ccc(O)c(OC)c2)ccc1O | n | n | n | n | n | n | 31 | 30
O=S1(=O)N=C(N(CCO)/N=C/c2ccc(Cl)cc2)c2ccccc21 | x | n | n | n | n | x | x | x
O=C(CNC(=O)c1ccccc1)N/N=C/c1cccs1 | n | n | n | n | n | n | x | x
CN(C)c1ccc(/C=C/C=C2/SC(=S)N(c3ccccc3)C2=O)cc1 | n | n | n | n | n | n | 57 | 60
COc1cc([C@H]2Oc3c(OC)cc(CCCO[C@@H]4O[C@H](CO)[C@@H](O)[C@H](O)[C@H]4O)cc3[C@@H]2CO)ccc1O | x | x | n | n | n | x | x | x
Cc1ccc(CNC(=O)c2ccc3nc4[nH]c5ccccc5c4nc3c2)cc1 | n | n | x | x | x | n | x | x
Clc1ccc(-c2nnc(CNC3CC3)o2)cc1 | n | n | n | n | n | n | x | x
Cc1ccccc1-c1nnn(Cc2cccc(S(=O)(=O)N3CCOCC3)c2)n1 | x | x | n | 44 | n | x | 44 | n
CCN(c1ccc(OC)cc1)S(=O)(=O)c1cc(-c2cc(C)no2)ccc1OC | x | n | n | n | n | x | x | x
CSCC(=O)N1CCCC(CNC(=O)c2ccccc2Cl)C1 (stereo unspecified) | n | n | n | n | n | n | n | n
Cn1c(O)c(N=NC(=O)CNC(=O)c2ccccc2)c2cc(Br)ccc21 | x | n | n | n | n | x | x | x
O=C(O)c1cccc(NC(=O)c2cn(-c3ccccc3)nc2-c2cccc(Br)c2)c1 | x | n | n | n | n | x | n | 33
CC(C)(C)CC(C)(C)NC(=S)Nc1ccc2nc(-c3ccccn3)c(-c3ccccn3)nc2c1 | n | n | n | n | n | n | x | x
CN1c2cccc3cccc(c23)N(C)C1c1cccs1 | n | n | n | n | n | n | x | x
COC(=O)c1c(-c2ccc(N(C)C)cc2)sc2ccc(OC)cc12 | x | x | n | 65 | n | x | n | n
CC(C(=O)Nc1ccccc1)c1ccc(-c2ccccc2)c(F)c1 (stereo unspecified) | n | n | n | 40 | n | n | n | n
Cc1noc(C)c1C(=O)Nc1cccc2ncccc12 | x | n | n | n | n | x | x | x
COc1cc(CNCCO)cc(Br)c1OCc1ccccc1Cl | n | n | n | n | n | n | x | x
Cc1ccc2nc(N(CCN(C)C)C(=O)/C=C/c3cccs3)sc2c1 | n | n | n | n | n | n | x | x
Cc1cccc(NC(=O)CCS(=O)(=O)c2cc3c(cc2Cl)NC(=O)CO3)c1 | x | n | n | n | n | x | x | x
COc1ccc(N(CC(=O)Nc2cccc(N(C)S(C)(=O)=O)c2)S(=O)(=O)c2ccccc2)cc1Cl | n | n | n | 59.2 | n | n | 56.3 | n
CN(CC(=O)Nc1ccccc1Br)C(=O)c1sccc1-c1ccccc1 | x | x | n | n | n | x | x | x
CC(c1cccs1)N(Cc1ccco1)C(=O)Nc1ccc(Cl)c(Cl)c1 (stereo unspecified) | n | n | n | 43.8 | n | n | n | n
CC(C)C(NC(=O)Cc1ccccc1)C(=O)N1CCN(c2cccc(Cl)c2)CC1 (stereo unspecified) | x | x | n | 41 | n | x | n | n
SMILES | zfTRPN1 agonist | GPR7 antagonist | CHO parental Ca | OX1R antag-1 | OX1R antag-2 | TRPML3 agonist | OX1R Ca confirm | CHO Ca triplic
COCCC1CCCCN1C(=O)c1cc(COc2cccc(C(C)=O)c2)on1 (stereo unspecified) | x | n | n | n | n | x | x | x
CCOC(=O)c1c(-c2ccc(F)cc2)csc1/N=C/N(C)C | n | n | n | n | n | n | x | x
Cc1cc(C)c(NC(=O)CN(C)CC(=O)Nc2cccc(S(=O)(=O)N(C)c3ccccc3)c2)c(C)c1 | x | x | n | 37 | n | x | n | n
O=C(COc1ccc(C(=O)NCc2cccnc2)cc1)Nc1cccc(C(F)(F)F)c1 | x | x | n | n | n | x | n | n
Cc1sc2ncn(CC(=O)NCC(=O)N3CCN(c4ccccc4F)CC3)c(=O)c2c1C | x | n | n | n | n | x | x | x
Cc1cc(C)c(OCC(=O)Nc2ccc(S(=O)(=O)N3CCCC3)cc2)c(C)c1 | x | x | n | n | n | x | x | x
COC(=O)/C=C/c1oc2ccccc2c1C | n | n | n | n | n | n | x | x
Cc1sc(NC(=O)CN2CCOCC2)nc1-c1ccc2c(c1)CCN2S(=O)(=O)c1ccccc1 | n | n | n | n | n | n | n | 28
O=C(N/N=C/c1ccco1)c1cc(-c2ccc3ccccc3c2)n[nH]1 | n | n | n | 44 | n | n | n | n
N#CCCN(C(=O)c1cc2c(s1)-c1ccccc1S(=O)(=O)C2)c1ccccc1 | x | n | n | n | n | x | x | x
CN1/C(=C/c2cc[n+](C)c3ccccc23)C=Cc2ccccc21 | n | n | x | x | x | n | x | x
CCN(CC)c1ccc2nc3c4ccccc4c(=O)cc-3oc2c1 | x | n | x | x | x | x | x | x
COc1cc(CNC(C)c2ccccc2)cc(Br)c1OCc1ccccc1 (stereo unspecified) | x | n | n | 45.6 | n | x | n | n
CC1=CC(=O)C(C(C)C)=C/C1=N/OC(=O)c1cccc([N+](=O)[O-])c1 | n | n | n | n | n | n | x | x
OCCC1CN(Cc2cccn2-c2ccccn2)CCN1Cc1ccccc1 (stereo unspecified) | n | n | n | n | n | n | x | x
O=C(CSC1=Nc2ccccc2C2CC=NN12)Nc1ccc2c(c1)OCO2 (stereo unspecified) | n | n | x | x | x | n | x | x
COC(=O)[C@]1(C)N[C@H](c2ccc(-c3ccc(F)cc3)cc2)[C@@H]2C(=O)N(C)C(=O)[C@@H]21 | x | x | n | n | n | x | x | x
COc1ccc2[nH]c(C(=O)O)c(CCN3C(=O)c4cccc([N+](=O)[O-])c4C3=O)c2c1 | n | n | n | 103.1 | n | n | n | n
Cc1ccc(N(CC(=O)N/N=C/c2cc(C)n(-c3ccccc3C)c2C)S(C)(=O)=O)cc1 | n | n | n | n | n | n | x | x
O=C1Nc2ccc(S(=O)(=O)NCCC3=CCCCC3)c3cccc1c23 | n | n | n | n | n | n | n | n
Clc1ccccc1OCc1nnc(-c2ccccc2Br)o1 | n | n | n | n | n | n | x | x
O=S(=O)(Nc1ncccn1)c1ccc(NC(=S)NCCc2ccccc2)cc1 | n | n | n | n | n | n | x | x
CC(=O)C1=C(S(=O)(=O)c2ccc(C)cc2)CS(=O)(=O)C1 | n | n | x | x | x | n | x | x
O=C(c1ccco1)n1nc(-c2ccco2)nc1SCc1ccccc1 | n | n | n | n | n | n | x | x
